Assay outcomes (PubChem BioAssay)
A selection: hits, their analogues and other compounds. The true share with any hit is near 1.8%.
CHRM5 agonist: CHRM5 agonism in calcium assay; activation, % at 3 µM; CHO-K1 hM5 cells, Fluo-8 calcium fluorescence; 0% DMSO wells, 100% maximal acetylcholine response; P08912; AID 624037; 0.19% of 360,000 active;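 active means activation above the run's mean over test compounds plus 3 SD, cut at about 23% in these data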;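 further: signal is peak over basal fluorescence ratio across the kinetic read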
Target sequence (P08912 whole entry, looked up): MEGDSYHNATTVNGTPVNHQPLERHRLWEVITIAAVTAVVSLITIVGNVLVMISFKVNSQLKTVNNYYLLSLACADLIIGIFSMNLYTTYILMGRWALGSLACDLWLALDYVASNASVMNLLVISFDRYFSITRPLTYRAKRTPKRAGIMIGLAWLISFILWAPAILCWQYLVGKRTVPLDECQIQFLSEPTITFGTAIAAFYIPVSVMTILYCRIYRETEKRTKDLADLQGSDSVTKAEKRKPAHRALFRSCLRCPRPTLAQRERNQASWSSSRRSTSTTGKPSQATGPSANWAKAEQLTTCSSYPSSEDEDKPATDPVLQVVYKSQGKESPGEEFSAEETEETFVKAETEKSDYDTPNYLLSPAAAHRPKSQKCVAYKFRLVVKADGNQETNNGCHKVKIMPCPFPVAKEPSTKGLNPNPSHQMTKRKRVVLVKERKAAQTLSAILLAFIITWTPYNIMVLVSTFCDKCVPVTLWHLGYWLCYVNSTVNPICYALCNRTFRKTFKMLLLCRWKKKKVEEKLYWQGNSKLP
M5 PAM: potentiates acetylcholine response at human M5 receptor | P08912 | CHO-K1 hM5, Fluo-8 calcium, ACh EC20 PAM; 0% = ACh EC20, 100% = ACh EC100 | 0.3% of 360,000 active | activation, % at 3 µM;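 active means activation above the run cutoff, the mean activation of all test compounds plus 3 SD, cut at about 18% in these data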
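Replicates: One well per compound, no replicates | System: Human M5 receptor in CHO-K1 cells | Benchmarks: Low control EC20 acetylcholine (0%), high control EC100 acetylcholine (100%) | Probe or stimulus: Acetylcholine, EC20 level | Times: Fluo-8 loading 80 min at 37 °C plus 30 min room temperature | Signal: Intracellular calcium via Fluo-8 fluorescence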
M4 antag: antagonists of human muscarinic M4 receptor (CHRM4). P08173. CHO-hM4 cells, ACh EC80, Fluo-8 calcium fluorescence. inhibition, % at 3 µM. 0.73% of 360,000 active. AID 624125;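 active means inhibition above its plate's cutoff, the mean inhibition of sample wells plus 3 SD, cut at about 27% in these data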;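 further: 0% = acetylcholine EC80 with DMSO and 100% = DMSO without agonist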
CHRM4 agonist: agonists of human muscarinic M4 receptor (CHRM4); P08173; activation, % at 3 µM; AID 624127; CHO-K1 hM4/Gqi5, Fluo-8 calcium fluorescence; vehicle 0%, full acetylcholine response 100%; 0.14% of 360,000 active;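 active means activation above the run mean over all test wells plus 3 SD, cut at about 32% in these data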;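 further: peak over basal fluorescence ratio per well then scaled between controls; 0% = DMSO wells and 100% = acetylcholine at EC100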
CHRM4 PAM: CHRM4 positive allosteric modulation | activation, % at 3 µM | AID 624126 | 0.4% of 360,000 active | P08173 | CHO-K1 hM4/Gqi5, Fluo-8 calcium fluorescence, ACh EC20; 0% = ACh EC20, 100% = maximal ACh;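 active means activation above its plate's cutoff, the mean activation of sample wells plus 3 SD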
M5 antag: CHRM5 antagonism in calcium assay. P08912. CHO-hM5 cells, Fluo-8 calcium fluorescence, ACh EC80. inhibition, % at 3 µM. 0.59% of 360,000 active;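 active means inhibition above a per-plate cutoff, the mean of that plate's test compounds plus 3 SD, cut at about 27% in these data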;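 further: 0% = acetylcholine EC80 with DMSO and 100% = DMSO without agonist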
* hit, by the source's call.

SMILES | CHRM5 agonist | M5 PAM | M4 antag | CHRM4 agonist | CHRM4 PAM | M5 antag
Cc1oc(C(C)(C)C)cc1C(=O)NCc1ccc2c(c1)OCO2 | 1 | 0 | -10 | 2 | 2 | 9
CCOC(=O)CCCCCC(=O)Nc1ccc2c(c1)C(=O)N([C@H](C)CO)C[C@@H](C)[C@H](CN(C)Cc1ccc3c(c1)OCO3)O2 | -12 | -3 | 3 | 2 | 0 | 1
O=C(NC1CCCCC1)c1ccc(-c2ccccc2)cc1 | -1 | -1 | -8 | 1 | 3 | 11
CSc1ccc2c(c1)N(CCC1CCCCN1C)c1ccccc1S2 (stereo unspecified) | 4 | -19 | 98* | 19 | -19 | 100*
C[C@H](CO)N1C[C@H](C)[C@H](CN(C)S(=O)(=O)c2ccccc2)Oc2ccc(NC(=O)NC3CCCCC3)cc2CC1=O | -3 | -2 | 99* | 0 | -17 | 14
CCC(C)C(NC(=O)C1CCC(C)CC1)C(=O)NC(C(=O)OC)C(C)C (stereo unspecified) | 1 | -8 | -2 | 2 | 20* | -11
CC1=NC(C#N)=C(C#N)NC(C)(C)C1 | -3 | -4 | 4 | 1 | -5 | 17
COc1ccc(-n2nnnc2C(c2cc3ccccc3o2)N2CCN(C/C=C/c3ccccc3)CC2)cc1 (stereo unspecified) | -6 | -22 | 7 | 1 | -12 | 36*
CN(C)CCN(Cc1ccccc1)C(=O)c1[nH]c(C(F)(F)F)nc1-c1ccccc1 | -2 | -4 | 0 | 1 | -1 | 6
N#CCCN(C(=O)COC(=O)c1ccc(CNS(=O)(=O)c2ccc(F)c(Cl)c2)cc1)c1ccc(F)cc1 | -3 | -19 | 50* | 15 | -17 | 22
CCCCn1c(=NC(=O)c2ccco2)c(C(=O)OCC)cc2c(=O)n3ccccc3nc21 | -8 | -10 | -5 | 2 | -4 | -4
CN(C)CCNc1nc2sc3c(c2c(=O)n1CCc1ccccc1)CCCCC3 | 8 | -19 | 31* | 19 | -13 | 17
CCc1nc2ccc(C(=O)N(CC)CCN(C)C)cn2c1N(C)CCCc1ccccc1 | -2 | -11 | 27* | 1 | -15 | 4
Cc1c(OCC(=O)NCCN2CCOCC2)ccc2c1oc(=O)c1ccccc12 | 3 | -6 | 0 | 21 | -6 | 1
CCOc1cc(N2CCOCC2)c(OCC)cc1NC(=O)c1cc(-c2ccco2)nc2ccccc12 | 4 | -13 | 29* | 17 | -24 | 22
COc1ccc(-c2csc(NC(=O)CN3C(=O)C4CC=CCC4C3=O)n2)cc1OC (stereo unspecified) | -1 | -13 | 8 | 9 | -6 | 29*
Cc1ccc(C(=O)OCN2C(=O)c3ccccc3C2=O)o1 | 2 | -4 | -2 | 0 | 22* | -1
CCC1CCCCN1S(=O)(=O)c1ccc([N+](=O)[O-])cc1 (stereo unspecified) | -23 | -16 | 28* | -1 | -14 | 5
O=C(CCCN1C(=O)NC2(CCCC2)C1=O)Nc1ccc(Cl)c(S(=O)(=O)N2CCOCC2)c1 | -1 | -2 | -8 | 2 | 7 | 3
COc1ccc(C2=NS(=O)(=O)N(C)C(C(=O)Nc3ccc4c(c3)OCO4)=C2)cc1OC | 4 | -13 | -6 | 17 | -7 | 12
CCOC(=O)CSC(=S)NC(=O)c1ccc(OC)cc1 | 3 | 2 | 4 | 1 | 35* | 2
O=C(/C(=C/O)N=Nc1ccccc1)c1ccc(Cl)cc1 | -2 | 19* | 0 | 1 | 7 | -12
CCC[N+]1(CC#CC(O)(c2ccccc2)C2CCCCC2)CCCCC1 (stereo unspecified) | -20 | -37 | 97* | 0 | -56 | 99*
Cc1ccc(Cl)cc1N1CCN(S(=O)(=O)c2ccc3c(c2)NC(=O)C(C)C(=O)N3)CC1 (stereo unspecified) | 0 | 4 | -5 | 0 | 11 | -2
CC(=O)Nc1ccc2c(c1)C(=Nc1cccc(C)c1)c1ccccc1-2 | -2 | -7 | -13 | 2 | 16* | 22
SMILES | CHRM5 agonist | M5 PAM | M4 antag | CHRM4 agonist | CHRM4 PAM | M5 antag
O=S(=O)(Nc1cccnc1)c1ccc(Cl)cc1 | -1 | -4 | -3 | 2 | 20* | 2
CC(C)(C)c1nnc(NC(=O)COc2ccc3c(c2)OCO3)s1 | 4 | 3 | -8 | 3 | 6 | -3
COc1ccc2c(c1OC)C(=O)OC2n1c(O)c(N=NC(C)=O)c2ccccc21 (stereo unspecified) | 1 | 1 | 1 | 1 | 1 | 3
COc1cc2c(cc1NC(=O)C(C)OC(=O)c1ccc(S(=O)(=O)Nc3ccccc3Cl)cc1)oc1ccccc12 (stereo unspecified) | -4 | -11 | -6 | 9 | -10 | 12
CCOC(=O)[C@H]1[C@H]2COc3ccc(OC)cc3[C@@H]2N2C(=O)CN(Cc3ccc(F)cc3)C(=O)[C@@]12C | -11 | -11 | 42* | 6 | -16 | 10
CC(NC(=O)[C@H](C)N1C(=O)N2CCc3c([nH]c4ccccc34)[C@@]2(C)C1=O)c1ccccc1 (stereo partly specified) | 3 | 1 | -11 | 3 | 1 | 3
COc1ccc(C=O)cc1COc1ccccc1F | -2 | 1 | -4 | 0 | 21* | 1
Cc1ccc(S(=O)(=O)N(C)C[C@H]2OCCCC[C@@H](C)Oc3ccc(N(C)C)cc3C(=O)N([C@H](C)CO)C[C@@H]2C)cc1 | 0 | 0 | -4 | 0 | 1 | -1
COc1ccccc1CN1C[C@@H]2C[C@@H](c3ccccc3OC)N3CCC[C@@]23C1=O | -6 | 4 | 30* | 0 | -24 | -2
Cc1cccc(NC(=O)COC(=O)c2ccc3c(c2)OCO3)c1C | 0 | 9 | -6 | 1 | -3 | 2
COc1ccc(S(=O)(=O)N2CCOCC2)cc1NC(=O)CSc1nnc(C2CC2)n1N | 2 | 0 | -6 | 0 | 0 | 4
O=S(=O)(Nc1nc2ccccc2nc1NCCO)c1cccc(Cl)c1 | -4 | -3 | 29* | -2 | -14 | -4
CCc1nc2ccc(C(=O)NCCCn3ccnc3)cn2c1N(C)CCCc1ccccc1 | -3 | -15 | 27* | 5 | -10 | 10
Cc1ccc(C(=O)Nc2ccc(C(=O)O)cc2)cc1S(=O)(=O)NCc1ccccc1 | -2 | 2 | 1 | 0 | -1 | -2
CCN(CC)CCNC(=O)c1ccc(NC(=O)Cc2ccccc2F)cc1 | -11 | 7 | -6 | 0 | 8 | -5
COc1ccc(C2C(C#N)=C(N)Oc3cc(O)ccc32)cc1OC (stereo unspecified) | -1 | -2 | 0 | 1 | 0 | -10
O=C(O)c1cccc(N/N=C/C2=C(Cl)c3cc(Cl)ccc3SC2)c1 | 3 | -1 | 11 | 0 | -5 | 9
C=CCN1C(=O)/C(=C2/Sc3ccccc3N2CC)SC1=S | 0 | 5 | -8 | -1 | -6 | 3
